{"data": "Measurements of several laboratories", "CTSL": "Procathepsin L (CTSL, Homo sapiens, UniProt P07711)", "note": "Each line is one published result; the experiments were not run side by side."}
{"Compound": "Nc1ncnc2c1ncn2[C@@H]1O[C@H](COP(=O)(O)OP(=O)(O)OP(=O)(O)OP(=O)(O)OP(=O)(O)OC[C@H]2O[C@@H](n3cnc4c(N)ncnc43)[C@H](O)[C@@H]2O)[C@@H](O)[C@H]1O", "target": "Oxidized purine nucleoside triphosphate hydrolase (NUDT1, Homo sapiens, UniProt P36639)", "effect on": "enzyme activity", "action": "substrate", "endpoint": "Km", "value": "26 µM"}
{"Compound": "Oc1ncnc2[nH]ncc12", "target": "Xanthine dehydrogenase/oxidase (XDH, Bos taurus, UniProt P80457)", "effect on": "enzyme activity", "action": "inhibitor", "technique": "absorbance", "concentration": "53 µg/mL", "endpoint": "inhibition", "value": "100%"}
{"Compound": "CNc1ncc2c(/C=C/C(=O)N3CCC(OC)CC3)nn(Cc3cccc(C(F)(F)F)c3)c2n1", "target": "Tyrosine-protein kinase Blk (BLK, Homo sapiens, UniProt P51451)", "effect on": "enzyme activity", "action": "inhibitor", "technique": "radiometric", "concentration": "1 µM", "endpoint": "remaining activity", "value": "84%"}
{"Compound": "COc1cc(-c2cncc3c2CN(C)Cc2cc(N4CCNCC4)ccc2-3)cc(OC)c1OC", "target": "Tau-tubulin kinase 2 (TTBK2, Homo sapiens, UniProt Q6IQ55)", "effect on": "enzyme activity", "action": "inhibitor", "concentration": "1 µM", "endpoint": "remaining activity", "value": "104%"}
{"Compound": "CC(C)=CCC(O)C1=CC(=O)c2c(O)ccc(O)c2C1=O (stereo not shown)", "target": "CTSL", "effect on": "enzyme activity", "action": "inhibitor", "concentration": "100 µM", "endpoint": "remaining activity", "value": "113%"}
{"Compound": "C=CC(=O)N1CCC(COCC(=O)N2CCN(c3nc(-c4cnc(N)nc4C(F)F)nc(N4CCOC[C@@H]4C)n3)CC2)CC1", "target": "Ephrin type-B receptor 1 (EPHB1, Homo sapiens, UniProt P54762)", "effect on": "binding", "technique": "competition with immobilised ligand", "concentration": "1 µM", "endpoint": "remaining binding", "value": "100%"}
{"Compound": "O=Cc1nccc2c1[nH]c1ccccc12", "target": "CTSL", "effect on": "enzyme activity", "action": "inhibitor", "concentration": "100 µM", "endpoint": "remaining activity", "value": "150%"}
{"Compound": "N=c1c[n+](N2CCOCC2)[n-]o1", "target": "NAD-dependent protein deacetylase sirtuin-1 (SIRT1, Homo sapiens, UniProt Q96EB6)", "effect on": "enzyme activity", "action": "inhibitor", "endpoint": "KI (inactivation)", "value": "27 µM"}
{"Compound": "O=C1/C(=C/c2ccc(O)c(O)c2)COc2cc(O)ccc21", "target": "CTSL", "effect on": "enzyme activity", "action": "inhibitor", "concentration": "100 µM", "endpoint": "remaining activity", "value": "26.7%"}
{"Compound": "Cc1cc([C@@H](C)Nc2ccccc2C(=O)O)c2nc(N3CCC(F)(F)CC3)c(C#N)c(=O)n2c1", "target": "Serine/threonine-protein kinase STK11 (STK11, Homo sapiens, UniProt Q15831)", "effect on": "binding", "technique": "competition with immobilised ligand", "concentration": "1 µM", "endpoint": "remaining binding", "value": "92%"}
